The list is not random: actives were taken first. Their share in the collection is about 2.2%.
APP 5'UTR act: activates APP 5'UTR luciferase reporter. SH-SY5Y APP 5'UTR luciferase reporter, luminescence; zero percent = DMSO vehicle wells. activation, % at 2 µM. 190,000 tested, 1% active. AID 1276;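 active means activation above a set limit, based on mean plus 3 SD of controls, cut at about 140% in these data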
FLuc stim CS: firefly luciferase counter-screen for stimulation assays; P08659; ATPlite luciferase biochemical, luminescence, 10 min; 0 = ATP-free wells, 1 = DMSO control; activation factor at 10 µM; 200,000 tested, under 10 active;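 active means luciferase activation factor, scaled between plate controls, of at least 2 with compound at 10 µM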
Target sequence (P08659 whole entry, looked up): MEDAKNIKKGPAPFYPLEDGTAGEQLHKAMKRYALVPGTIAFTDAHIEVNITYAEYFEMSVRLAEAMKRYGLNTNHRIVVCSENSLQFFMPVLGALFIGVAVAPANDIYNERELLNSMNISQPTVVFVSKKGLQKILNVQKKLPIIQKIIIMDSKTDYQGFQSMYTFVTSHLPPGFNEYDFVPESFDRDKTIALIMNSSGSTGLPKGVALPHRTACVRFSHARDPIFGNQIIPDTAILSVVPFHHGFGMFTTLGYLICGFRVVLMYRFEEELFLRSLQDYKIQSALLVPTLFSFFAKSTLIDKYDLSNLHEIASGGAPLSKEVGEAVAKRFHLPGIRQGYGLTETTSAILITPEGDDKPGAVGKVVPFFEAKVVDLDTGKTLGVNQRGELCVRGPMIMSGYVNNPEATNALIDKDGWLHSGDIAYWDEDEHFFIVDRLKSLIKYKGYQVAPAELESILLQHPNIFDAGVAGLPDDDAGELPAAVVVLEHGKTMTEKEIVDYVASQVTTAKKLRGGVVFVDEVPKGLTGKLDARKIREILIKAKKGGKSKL
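System: luciferase plus luciferin reagent, cell-free; medium: PBS as buffer for the ATP substrate; dosing: test compounds dosed from 2 mM stocks in 100% DMSO; timing: 10 min post-reagent at room temperature; measured by: luminescence measurement of luciferase light output; evaluation: luciferase activation, seen as luminescence increase over controls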
PPC-1+TRAIL kill: PPC-1 cancer cell killing with TRAIL present. cell killing (% activity), % at 4 µM or 5 µM. PPC-1 cells + TRAIL, ATPLite viability luminescence. 220,000 tested, 0.41% active;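 active means cell killing above 50% in the first pass at 4 µM, then a duplicate retest at 5 µM averaging 50% or more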;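 further: plate controls were cells with TRAIL plus DMSO for no effect and medium-only wells lacking cells for full effect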
NF-kB expr up: raises NF-kB expression in human neuronal cells. NF-kB reporter expression; active compounds read high. fold change at 12.5 µM. 190,000 tested, 1.6% active. AID 1239; in the data active means fold change above about 3.3
TRAIL sens C8: sensitizes caspase-8 expressing cells to TRAIL; inhibition (viability loss, TRAIL sensitization), % at 10 µM; NB7+C8 cells + TRAIL, ATPlite viability luminescence; 360,000 tested, 1% active;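 active means compounds causing at least 50% loss of cell viability in the single-dose screen, relative to plate controls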
FLuc inhib CS: counter-screen for luciferase assay inhibitors: firefly luciferase inhibition; 200,000 tested, 1.5% active; AID 1006; ATPLite firefly luciferase biochemical luminescence, 10 min; inhibition, % at 10 µM;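 active means inhibition above about 50% when tested at 10 µM, limit read from the data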
PPC1 cytotox: kills PPC-1 cells. shares compounds with PPC-1+TRAIL kill. PPC-1 viability, ATPlite luminescence, overnight. cytotoxicity, % at 5 µM. 1,200 tested, 50% active;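 active means reconfirmed compounds whose average cytotoxicity reaches 50% or more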;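 further: 0% = DMSO-treated cells and 100% = wells holding medium but no cells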
Numbers without * were called inactive.

`NC(=O)c1ccsc1NC(=O)c1ccc(N2CCCC2=O)cc1` gave APP 5'UTR act 175.0*, FLuc stim CS 0.1, PPC-1+TRAIL kill 77.5*, NF-kB expr up 1.16, TRAIL sens C8 79.7*, FLuc inhib CS 93.1* and PPC1 cytotox 74.3*.
`O=C(c1ccco1)N1CCN(c2ncnc3c2cnn3-c2ccccc2)CC1` gave APP 5'UTR act 15.5, FLuc stim CS 1, PPC-1+TRAIL kill 4.0, NF-kB expr up 1.59, TRAIL sens C8 -2.0, FLuc inhib CS -4.5 and PPC1 cytotox 4.9.
Cc1ccccc1OCC(=O)O/N=C(\N)c1ccncc1 was read as TRAIL sens C8 8.1.
For Cc1ccc(N/C=C/C(=O)c2ccc(C)cc2)cc1 the results were APP 5'UTR act 91.2, FLuc stim CS 0.5, PPC-1+TRAIL kill 23.6, NF-kB expr up 5.15*, TRAIL sens C8 31.7 and FLuc inhib CS 51.2*.
Cc1noc(C(=O)Nc2cc(Cl)ccc2O)c1Cl was read as TRAIL sens C8 6.3.
`CC1CCc2nc(NC(=O)c3ccco3)sc2C1` (stereo unspecified) gave APP 5'UTR act 39.3, FLuc stim CS 0.1, PPC-1+TRAIL kill 79.9*, NF-kB expr up 1.78, TRAIL sens C8 84.0*, FLuc inhib CS 93.4* and PPC1 cytotox 76.8*.
`Fc1ccc(CSc2nc3ccccc3[nH]2)cc1` gave APP 5'UTR act 79.1, FLuc stim CS 0.5, PPC-1+TRAIL kill 32.9, NF-kB expr up 4.79*, TRAIL sens C8 44.9, FLuc inhib CS 48.6 and PPC1 cytotox 27.9.
Screening COc1ccc(OC)c(C(=O)/C=C/c2ccccc2C(F)(F)F)c1 returned APP 5'UTR act 8.2, FLuc stim CS 1, PPC-1+TRAIL kill -5.0, NF-kB expr up 1.46, TRAIL sens C8 23.5, FLuc inhib CS -1.0 and PPC1 cytotox -1.7.
`CC(C)NC(=O)C1CCCN(S(=O)(=O)c2cccs2)C1` (stereo unspecified) gave APP 5'UTR act 1.4, FLuc stim CS 1, PPC-1+TRAIL kill 9.0, NF-kB expr up 1.18, TRAIL sens C8 -11.4, FLuc inhib CS 2.0 and PPC1 cytotox 1.4.
`Cc1ccc(C(=O)Nc2nc(=O)n(C)s2)cc1` gave FLuc stim CS 0.2, PPC-1+TRAIL kill 31.2, NF-kB expr up 1.96, TRAIL sens C8 53.1*, FLuc inhib CS 80.9* and PPC1 cytotox 37.4.
Screening O=C(N/N=C/c1ccc([N+](=O)[O-])cc1)c1[nH]ncc1Br returned APP 5'UTR act 94.1, FLuc stim CS 0.4, PPC-1+TRAIL kill 26.8, NF-kB expr up 1.57, TRAIL sens C8 49.0, FLuc inhib CS 59.6* and PPC1 cytotox 26.1.
Screening O=C(CN(c1cccc(C(F)(F)F)c1)S(=O)(=O)c1ccc(Cl)c([N+](=O)[O-])c1)NCc1ccc(F)cc1 returned APP 5'UTR act 10.8, FLuc stim CS 1, PPC-1+TRAIL kill 63.1*, NF-kB expr up 0.78, TRAIL sens C8 -7.6 and FLuc inhib CS -2.1.
`Cc1ccc(-c2sc(C(=O)NN)c(C)c2C#N)cc1` gave PPC-1+TRAIL kill 73.1*, TRAIL sens C8 34.4 and PPC1 cytotox 76.0*.
Cc1ccn2cc(-c3ccc(Br)cc3)nc2c1 was read as PPC-1+TRAIL kill 82.2*, TRAIL sens C8 86.2* and PPC1 cytotox 82.8*.
`COc1ccc(C(=O)Nc2ccc3[nH]ccc3c2)cc1OC` gave TRAIL sens C8 40.8.
Screening COc1ccc2nc(SCC(C)=O)c(C#N)cc2c1 returned APP 5'UTR act 137.9*, FLuc stim CS 0.9, PPC-1+TRAIL kill -3.9, NF-kB expr up 5.76*, TRAIL sens C8 36.9, FLuc inhib CS 13.3 and PPC1 cytotox 2.4.
`Cc1c(/C=N\NC(=O)C2(C)CC2(Cl)Cl)cnn1C` (stereo unspecified) gave APP 5'UTR act 12.8, FLuc stim CS 1, PPC-1+TRAIL kill 21.2, NF-kB expr up 1.26, TRAIL sens C8 -13.7 and FLuc inhib CS -0.4.
For Cc1cccc(C)c1NC(=O)C(CCc1ccccc1)N1CCC(c2ccccc2)CC1 (stereo unspecified) the results were TRAIL sens C8 15.3.
For N#Cc1c2ccccc2nc2ccccc12 the results were PPC-1+TRAIL kill 19.4 and TRAIL sens C8 5.3.
For CCOC(=O)N1CCC(n2c(=S)[nH]c3ccccc3c2=O)CC1 the results were FLuc stim CS 1.1, PPC-1+TRAIL kill -5.2, NF-kB expr up 1.08, TRAIL sens C8 -3.0, FLuc inhib CS -7.6 and PPC1 cytotox -18.0.
Screening COc1cccc(-c2cc(C(=O)N3CCCCCC3)no2)c1 returned APP 5'UTR act 150.8*, FLuc stim CS 0.4, PPC-1+TRAIL kill 31.6, NF-kB expr up 7.17*, TRAIL sens C8 -7.8 and FLuc inhib CS 62.0*.
CC(C)N(C)C1CCN(C(=O)Nc2ccc(Cl)c(Cl)c2)CC1 was read as APP 5'UTR act -0.6, FLuc stim CS 1, PPC-1+TRAIL kill 0.6, NF-kB expr up 0.92, TRAIL sens C8 3.3, FLuc inhib CS -2.8 and PPC1 cytotox 2.8.
Screening COc1ccccc1NC(=O)CSc1nnc(-c2ccc(C)cc2)o1 returned APP 5'UTR act 180.7*, FLuc stim CS 1, PPC-1+TRAIL kill 43.0, TRAIL sens C8 47.7, FLuc inhib CS -1.1 and PPC1 cytotox 53.3*.
Screening CN1/C(=C\C=Nc2ccc3ccccc3c2)C(C)(C)c2ccccc21 returned APP 5'UTR act 15.1, FLuc stim CS 1, PPC-1+TRAIL kill 20.6, NF-kB expr up 0.4, TRAIL sens C8 9.1 and FLuc inhib CS -2.4.
For Cc1ccc(-c2cc(=O)c3cc(Cl)ccc3[nH]2)cc1 the results were APP 5'UTR act 138.1*, FLuc stim CS 0.4, PPC-1+TRAIL kill 64.7*, NF-kB expr up 1.79, FLuc inhib CS 56.9* and PPC1 cytotox 60.3*.
`Cc1c(NC(=O)c2cc(-n3cnnc3)ccc2Cl)cccc1-c1nc2ccccc2s1` gave APP 5'UTR act 78.7, FLuc stim CS 0.2, PPC-1+TRAIL kill 61.1*, NF-kB expr up 2.33, TRAIL sens C8 77.6*, FLuc inhib CS 79.1* and PPC1 cytotox 57.6*.
CC(=O)N=c1sc2cc(C)ccc2n1C was read as APP 5'UTR act -0.1, FLuc stim CS 1.1, PPC-1+TRAIL kill -5.8, NF-kB expr up 1.23, TRAIL sens C8 -10.0, FLuc inhib CS -5.9 and PPC1 cytotox -5.9.
`COc1ccc(-c2cn3cc(C)ccc3n2)cc1OC` gave APP 5'UTR act 183.6*, FLuc stim CS 0.1, PPC-1+TRAIL kill 74.5*, NF-kB expr up 5.67*, TRAIL sens C8 71.8*, FLuc inhib CS 87.9* and PPC1 cytotox 72.6*.
Screening O=C(Cc1cccc2ccccc12)N/N=C/c1ccc(Sc2cccc3cccnc23)o1 returned APP 5'UTR act -54.4, FLuc stim CS 1.1, PPC-1+TRAIL kill 13.9, NF-kB expr up 0.7 and FLuc inhib CS -5.8.
For NS(=O)(=O)c1ccc(CNC(=O)c2ccc(S(=O)(=O)NCc3ccco3)cc2)cc1 the results were TRAIL sens C8 3.6.
COc1ccccc1C(=O)O/N=C(\N)c1ccccc1Cl was read as APP 5'UTR act 49.3, FLuc stim CS 1, PPC-1+TRAIL kill 12.5, NF-kB expr up 2.68, TRAIL sens C8 8.0 and FLuc inhib CS -1.4.

High-throughput results (PubChem BioAssay)
